The values that follow come from ChEMBL document CHEMBL3414459, “Phenolic thio- and selenosemicarbazones as multi-target drugs” (Eur J Med Chem, 2015).

A short description of data set [1]: Antioxidant activity assessed as DPPH free radical scavenging activity incubated for 30 mins. The class given is physicochemical. Summed up: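 DPPH in HPLC-grade solvent mixed with compound in DMSO at 7 concentrations, or with DMSO alone as control. Kept in the dark at rt for 30 min, then A515 read against a blank. % DPPH remaining = A_sample/A_control × 100, plotted against concentration; EC50 taken from the straight line. Triplicate.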
(Loss of DPPH colour is used to gauge radical scavenging.)

A short description of data set [2]: Antioxidant activity assessed as H2O2 scavenging activity at 100 uM incubated for 20 mins by phenol red based assay. The format is physicochemical. In a few lines: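 Compound at 100 µM final, or DMSO control, in 0.1 M phosphate buffer pH 7.4 with H2O2 and 0.1 M NaCl, incubated in the dark at 37 °C for 20 min. Phenol red (0.2 mg/mL) and horseradish peroxidase (0.1 mg/mL) added, 15 min at 37 °C. NaOH added, 10 min at rt, A610 read. % reduction = (A_control − A_sample)/A_control × 100.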

A short description of data set [3]: Antioxidant activity assessed as inhibition of the lipid peroxidation at 0.74 mM incubated for 24 hrs by ferric thiocyanate method. The class given is physicochemical. The settings on record: 740 µM. Summed up: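 Ferric thiocyanate method at 0.74 mM. 10.0 mM DMSO stock combined with methanolic linoleic acid in 0.2 M phosphate buffer pH 7.0. AAPH added, then 24 h at 50 °C in the dark; DMSO served as control. An aliquot was diluted in H2O–DMSO with NH4SCN and FeCl2 in HCl. After 3 min at rt, A546 read. % inhibition relative to control.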

Data set [4] can be described thus: Inhibition of baker's yeast alpha-glucosidase using p-nitrophenyl-alpha-D-glucopyranoside substrate assessed as reduction in p-nitrophenolate formation at 500 uM. As to conditions: Saccharomyces bayanus. In a few lines:
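α-Glucosidase in 0.1 M phosphate buffer pH 6.8 with p-nitrophenyl-α-D-glucopyranoside at K_M (250 µM; K_M 0.25 mM). Inhibitor at 500 µM final or DMSO, DMSO 5% v/v.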

Another data set deals with A549. Description: Antiproliferative activity against human A549 cells after 48 hrs by sulforhodamine B assay. The class given is functional. As to conditions: A549, 48 h. In a few lines:
(§1)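 Exponentially growing cells trypsinized into penicillin/streptomycin medium, >97% viable by trypan blue. Seeded per well: 10,000 (A549, HBL-100, HeLa, SW1573), 15,000 (T-47D), 20,000 (WiDr). Treatment began day 1, DMSO stocks 40 mM, 0.25% DMSO as control, triplicate, 48 h. Cells fixed with cold TCA 60 min at 4 °C, SRB stained, OD492 read, medium background subtracted.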
For orientation: The SRB assay estimates cell density from bound dye.

A short description of data set [5]: Antiproliferative activity against human HBL100 cells after 48 hrs by sulforhodamine B assay. The format is functional. The settings on record: HBL-100, 48 h. Summed up:
as §1

A further data set has as its system SW1573. In words: Antiproliferative activity against human SW1573 cells after 48 hrs by sulforhodamine B assay. The format is functional. As to conditions: SW1573, 48 h. Summed up: as §1
The test system of the next data set is HeLa. Description: Antiproliferative activity against human HeLa cells after 48 hrs by sulforhodamine B assay. The format is functional. In a few lines: as §1
Another data set concerns T47D. In words: Antiproliferative activity against human T47D cells after 48 hrs by sulforhodamine B assay. The format is functional. Summed up: as §1
A further data set has as its system WiDr. In words: Antiproliferative activity against human WiDr cells after 48 hrs by sulforhodamine B assay. The format is functional. In a few lines:
as §1

Data set [6] is described as follows: Potency index, ratio of IC50 for hydroxytyrosol to IC50 for test compound for antioxidant activity assessed as DPPH free radical scavenging activity incubated for 30 mins.
The nature of data set [7]: Inhibition of baker's yeast alpha-glucosidase using p-nitrophenyl-alpha-D-glucopyranoside substrate assessed as inhibition constant for enzyme-compound binding by measuring reduction in p-nitrophenolate formation. On the set-up: species or system Saccharomyces cerevisiae. In a few lines: (§2)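 Same α-glucosidase conditions: pH 6.8 phosphate buffer, 25 °C, A400 for p-nitrophenolate, 5% DMSO. Done for inhibitors exceeding 50% inhibition at 500 µM. Rates measured at 5 substrate concentrations from 0.25 to 4.0 K_m, each at a fixed inhibitor concentration, using 2–3 inhibitor concentrations. Lineweaver–Burk double reciprocal plots gave the inhibition mode and constants K_ia (E) and K_ib (ES).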

Data set [8] is described as follows: Inhibition of baker's yeast alpha-glucosidase using p-nitrophenyl-alpha-D-glucopyranoside substrate assessed as inhibition constant for enzyme-substrate-compound binding by measuring reduction in p-nitrophenolate formation. In a few lines: as §2
A short description of data set [9]: Mixed inhibition of baker's yeast alpha-glucosidase using p-nitrophenyl-alpha-D-glucopyranoside substrate assessed as reduction in p-nitrophenolate formation by Lineweaver-Burk plot. As to conditions: Saccharomyces bayanus. In a few lines:
as §2

Data set [10] in a line: Pro-oxidant activity assessed as hydroxyl radical generation through deoxyribose degradation by measuring change in absorbance at 0.83 mM by TBARS based spectrophotometry. As to conditions: 830 µM. The class given is ADME. In a few lines:
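Modified Halliwell deoxyribose assay with the compound at the stated concentration in 0.1 M phosphate buffer pH 7.4, with 2-deoxyribose, H2O2, and FeCl3 premixed with EDTA. Heated 1 h at 37 °C, then TBA in NaOH and trichloroacetic acid added and heated 15 min at 100 °C. Cooled, A532 read; DMSO as control. Repeated without deoxyribose to account for TBARS interference.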

pEC50, pKi: −log10 of the molar value. Active and inactive are the calls of the source. The rule behind the calls is not given here.

With `O=Cc1ccc(O)c(O)c1` [PROTOCATECHUALDEHYDE], in data set [1], the pEC50 (usually the negative decadic logarithm of the EC50, by convention in mol/L) was 5.18. The results for the “inhibition (INH)” value in data set [2] and in data set [3] were 78.3% and 35.7%, respectively. Further, the inhibition (as a rule, the drop in the measured response relative to a control, in per cent) in data set [4] is “inactive”. Moreover, the GI50 (as a rule, the concentration giving 50% growth inhibition) is 42 µM in the data set with A549; above 100 µM in data set [5]; 54 µM with SW1573; 49 µM with HeLa; above 100 µM in the data set with T47D; above 100 µM with WiDr.

Regarding `Oc1ccc(/C=N/NC(=S)Nc2ccccc2)cc1O`, the pEC50 in data set [1] was 5.03. Also, the “inhibition (INH)” value in data set [2] amounted to 79.3%; in data set [3], 72%. Besides, the Ratio IC50 in data set [6] is below 3. Moreover, the inhibition in data set [4] is 68%. The pKi (in general, the negative decadic logarithm of the Ki, by convention in mol/L) in data set [7] is 3.15; in [8], 3.87. Moreover, the inhibition entry in data set [9] was “Active”. Further, the GI50 in the data set with A549 came to 1.6 µM; in [5], 35 µM; in the data set on SW1573 it was 24 µM; in the data set with HeLa it was 7 µM; in the data set on T47D it was 25 µM; in the data set with WiDr, 27 µM.

Consider `NNC(=[Se])Nc1cccc2ccccc12`, for which the negative-log EC50 (pEC50) in [1] is 5.18. The “inhibition (INH)” value in [2] stood at 56.9%; in data set [3], 21.9%. Besides, the Ratio IC50 in data set [6] is below 3. For the same compound, the Activity in data set [10] stood at 0.064. The inhibition in data set [4] was 14%.

`OCCc1ccc(O)c(O)c1` [HYDROXYTYROSOL]: the pEC50 in [1] was 4.86.

As to `O=Cc1cc(O)c(O)cc1O`, in [1], the pEC50 is 5.22. The results for the “inhibition (INH)” value in [2] and in data set [3] were 80.3% and 56.1%, respectively. Further, the inhibition result in [4] was “inactive”. Besides, the GI50 (in the data set on A549; in data set [5]; in the data set with SW1573; in the data set on HeLa; with T47D; with WiDr) was above 100 µM in each case.

Consider `Oc1cc(/C=N/NC(=[Se])Nc2cccc3ccccc23)cc(O)c1O`, for which the pEC50 in [1] was 5.05. Further, the “inhibition (INH)” value in data set [2] was determined as 38.1%; in [3] it was 24.3%. Moreover, the Activity in data set [10] is recorded as 0.067. Moreover, in data set [4], the inhibition is 98%. For the same compound, the pKi was 3.81 in data set [7] and 4.15 in [8]. Further, the inhibition entry in [9] was “Active”. Besides, the GI50 came out at 1.7 µM in the data set on A549; 2.4 µM in data set [5]; 2.9 µM in the data set with SW1573; 2.3 µM in the data set on HeLa; 2.7 µM in the data set with T47D; 3.6 µM with WiDr.

Consider `O=c1[nH]cc(F)c(=O)[nH]1` [FLUOROURACIL], for which the GI50 stood at 5.5 µM in [5]; 4.3 µM with SW1573; 15 µM in the data set on HeLa; 47 µM in the data set with T47D; 49 µM in the data set with WiDr.

For `O=Cc1cc(O)c(O)c(O)c1`, the pEC50 in [1] was 4.81. The “inhibition (INH)” value is recorded as 79.1% in [2] and “Not Active” in [3]. The inhibition result in data set [4] was “inactive”. In addition, the GI50 with A549 stood at 7.3 µM; in data set [5], 72 µM; with SW1573, 38 µM; with HeLa it was 16 µM; in the data set on T47D, 43 µM; with WiDr it was 39 µM.

On to `O=Cc1ccc(O)cc1` [4-HYDROXYBENZALDEHYDE], for which, in data set [1], the pEC50 is below 3.60. Also, the “inhibition (INH)” value in data set [2] and in [3] was “Not Active” each time. Moreover, in [4], the inhibition result was “inactive”. Besides, the GI50 (with A549; in data set [5]; in the data set on SW1573; with HeLa; in the data set on T47D; with WiDr) was above 100 µM throughout.
